# Screening data deposited in PubChem by The Scripps Research Institute Molecular Screening Center.
# Hits are enriched below; roughly 1.9% of the tested compounds scored in any of these assays.
# M4 antag: CHRM4 antagonism in calcium assay. inhibition, % at 3 µM. CHO-hM4 cells, ACh EC80, Fluo-8 calcium fluorescence. 360,000 tested, 0.73% active. AID 624125;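 active means inhibition above its plate's cutoff, the mean inhibition of sample wells plus 3 SD, cut at about 27% in these data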;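 further: 0% = acetylcholine EC80 with DMSO and 100% = DMSO without agonist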
# Target sequence (P08173 whole entry, looked up): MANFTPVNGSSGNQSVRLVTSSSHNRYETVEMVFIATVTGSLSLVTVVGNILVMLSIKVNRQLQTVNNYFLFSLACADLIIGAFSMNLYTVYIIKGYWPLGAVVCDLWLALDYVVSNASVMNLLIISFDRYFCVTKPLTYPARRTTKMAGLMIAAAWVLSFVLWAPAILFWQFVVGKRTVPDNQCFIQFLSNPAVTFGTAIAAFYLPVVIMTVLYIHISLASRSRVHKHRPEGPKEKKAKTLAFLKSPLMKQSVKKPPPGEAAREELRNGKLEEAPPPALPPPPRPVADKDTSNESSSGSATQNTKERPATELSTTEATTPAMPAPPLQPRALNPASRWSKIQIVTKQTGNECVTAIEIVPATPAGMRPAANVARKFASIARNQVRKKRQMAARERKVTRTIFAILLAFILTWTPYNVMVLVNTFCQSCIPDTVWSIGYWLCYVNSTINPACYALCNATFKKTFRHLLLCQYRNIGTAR
# M5 PAM: potentiates acetylcholine response at human M5 receptor | P08912 | CHO-K1 hM5, Fluo-8 calcium, ACh EC20 PAM; 0% = ACh EC20, 100% = ACh EC100 | activation, % at 3 µM | 360,000 tested, 0.3% active;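 active means activation above the run cutoff, the mean activation of all test compounds plus 3 SD, cut at about 18% in these data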
#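 Measured by: Fluo-8 calcium fluorescence; material: human M5 receptor in CHO-K1 cells; schedule: Post-acetylcholine fluorescence recording 140 s; benchmarks: low control EC20 acetylcholine (0%), high control EC100 acetylcholine (100%); read-out: Max/basal fluorescence ratio as % of EC20–EC100 ACh window; compound: single dose, 3 µM nominal final test concentration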
# M4 PAM: CHRM4 positive allosteric modulation. P08173. CHO-K1 hM4/Gqi5, Fluo-8 calcium fluorescence, ACh EC20; 0% = ACh EC20, 100% = maximal ACh. activation, % at 3 µM. 360,000 tested, 0.4% active. AID 624126;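 active means activation above its plate's cutoff, the mean activation of sample wells plus 3 SD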
# M5 antag: antagonists of human muscarinic M5 receptor (CHRM5) | inhibition, % at 3 µM | CHO-hM5 cells, Fluo-8 calcium fluorescence, ACh EC80 | P08912 | 360,000 tested, 0.59% active;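 active means inhibition above a per-plate cutoff, the mean of that plate's test compounds plus 3 SD, cut at about 27% in these data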;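 further: 0% = acetylcholine EC80 with DMSO and 100% = DMSO without agonist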
# CHRM5 agonist: CHRM5 agonism in calcium assay. AID 624037. activation, % at 3 µM. P08912. CHO-K1 hM5 cells, Fluo-8 calcium fluorescence; 0% DMSO wells, 100% maximal acetylcholine response. 360,000 tested, 0.19% active;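 active means activation above the run's mean over test compounds plus 3 SD, cut at about 23% in these data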;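 further: signal is peak over basal fluorescence ratio across the kinetic read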
# CHRM4 agonist: CHRM4 agonism in calcium assay. P08173. CHO-K1 hM4/Gqi5, Fluo-8 calcium fluorescence; vehicle 0%, full acetylcholine response 100%. activation, % at 3 µM. 360,000 tested, 0.14% active. AID 624127;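 active means activation above the run mean over all test wells plus 3 SD, cut at about 32% in these data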;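 further: peak over basal fluorescence ratio per well then scaled between controls; 0% = DMSO wells and 100% = acetylcholine at EC100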
# Numbers without * were called inactive.
SMILES,M4 antag,M5 PAM,M4 PAM,M5 antag,CHRM5 agonist,CHRM4 agonist
Cc1ccccc1-n1ncc(C(C)NS(=O)(=O)c2ccccc2Cl)c1C (centres undefined),-17.6,-3.5,6.0,1.6,-1.6,1.8
COc1ccc(OC)c(N(CC(=O)NC2CCCCCC2)S(=O)(=O)c2ccc(C)cc2)c1,-4.6,5.8,2.9,2.5,-2.1,2.4
O=C1N[C@H](Cc2ccccc2)COC(=O)[C@@H](Cc2ccc(F)cc2)C/C=C\C[C@H]1CC(=O)N(CCO)Cc1ccccc1,-18.8,-15.1,-9.6,11.2,1.3,14.8
COc1ccc(OCC(=O)N/N=C/c2ccc(N(C)C)cc2)cc1,-2.6,-4.2,21.6*,20.5,-2.4,1.0
Cc1cc2oc(C(=O)N(Cc3ccc(N(C)C)cc3)CC3CCCO3)c(C)c2cc1C (centres undefined),-10.8,1.9,14.5,1.0,-3.6,-1.3
O=C(Nc1ccccc1)Nc1ccc2c(c1)CCC2,1.6,-10.1,-11.4,22.1,0.2,11.4
COc1ccc2c(c1)c1c3n2CCN(C)C3=NCC1,-6.4,6.7,15.2*,-2.2,0.9,1.1
COc1ccc(NC(=O)C2CCCN(C(=O)Nc3ccc(F)cc3)C2)cc1OC (centres undefined),-21.9,8.8,3.8,-10.5,-2.4,2.5
CCOC(=O)C1CCCN(C(=S)Nc2ccc(C)cc2C)C1 (centres undefined),4.2,-6.4,9.8,10.3,35.6*,1.9
CCOc1ccc(Cn2nnc(-c3ccc(S(C)(=O)=O)cc3)n2)cc1OCC,5.8,-5.2,0.7,6.4,-0.8,0.5
Nc1nc(Nc2ccccc2)nc(NCc2ccccc2)c1[N+](=O)[O-],-4.0,3.1,-21.7,4.6,-5.5,-1.0
CC(=O)c1cn(CCOc2cc(C)ccc2C)c2ccccc12,17.4,-22.9,-16.9,32.7*,0.5,12.2
COc1ccc(-c2n(CC(=O)OC3CC(C)CCC3C(C)C)c3ccccc3[n+]2C)cc1 (centres undefined),22.5,-17.6,-14.7,39.9*,-6.6,4.0
COc1cc(/C=N/NC(=O)c2ccncc2)ccc1Oc1ccc([N+](=O)[O-])cn1,-3.2,18.5*,-1.2,-14.4,3.2,1.4
Cc1csc(C(=O)O)c1NC(=O)c1ccc(F)cc1,-13.2,-3.4,-0.3,11.9,-2.3,0.8
CCCC#CCN1CCN(C23CC4CC(CC(C4)C2)C3)CC1,27.9*,-11.8,-11.4,15.3,-6.6,1.4
COc1ccc(-c2ccc(C(=O)NCc3ccncc3)c3occc23)c(C)c1,20.4,-18.3,-6.7,32.3*,4.6,15.5
COC(=O)c1cc(CNC(=O)c2ccccc2OCc2c(C)noc2C)ccc1OC,0.7,2.2,18.0*,-25.3,-1.5,4.7
O=C(Nc1nnc(C23CC4CC(CC(C4)C2)C3)s1)c1ccc(N2C(=O)CCC2=O)cc1,59.7*,-19.8,-16.2,12.7,-0.1,0.5
CC[C@H](C)[C@H]1CNC(=S)N1CC1CCN(CCCC2CCCC2)CC1,26.6*,-17.5,-14.3,16.0,-3.0,2.5
O=C(NC(NC(=S)Nc1cccc(C(=O)O)c1)C(Cl)(Cl)Cl)OCc1ccccc1 (centres undefined),-6.5,6.5,10.7,-6.3,0.9,1.2
CCOc1ccc(N(CC(=O)NCc2ccccc2C)S(C)(=O)=O)cc1,1.6,3.2,0.1,3.5,-3.4,0.3
C[C@H](NC(=O)[C@@H]1CSC2c3ccccc3C(=O)N21)C(=O)NCCc1ccc(F)cc1 (some centres undefined),5.8,0.5,6.2,0.0,-3.0,1.9
O=c1[nH][nH]c2cc([N+](=O)[O-])ccc12,0.3,0.6,1.6,-7.0,6.7,-0.1
Cc1oc(C(C)(C)C)cc1C(=O)NCc1ccc2c(c1)OCO2,-10.1,-0.2,1.9,9.1,0.7,1.6
SMILES,M4 antag,M5 PAM,M4 PAM,M5 antag,CHRM5 agonist,CHRM4 agonist
CC(=O)OCC(=O)[C@@]1(OC(C)=O)[C@@H](C)C[C@H]2[C@@H]3C[C@H](F)C4=CC(=O)C=C[C@]4(C)[C@@]3(F)[C@@H](O)C[C@@]21C,41.3*,-15.7,-15.3,9.1,-0.5,1.4
CN1CCC(=C2c3ccccc3Sc3ccccc32)CC1,99.4*,-19.1,-17.9,99.0*,0.1,9.6
COc1cc(/C=C2\SC(=O)N(c3ccc(Cl)cc3)C2=O)cc([N+](=O)[O-])c1O,17.2,2.3,3.1,10.0,0.0,-0.5
COc1ccc(C(=O)/C=C/C(=O)N(CC(=O)NC2CCCCC2)CC2CCCO2)c(O)c1 (centres undefined),28.5*,7.4,-8.4,14.3,16.7,6.2
CN(C)CC(=O)N1c2ccccc2Sc2ccc(Cl)cc21,67.6*,-19.1,-19.5,94.6*,-10.4,1.1
CCCCOc1ccc(S(=O)(=O)NC(=O)C2(C)CCN2C(=O)c2c(C)noc2C)cc1 (centres undefined),-2.8,1.4,18.8*,-3.5,0.2,1.0
Cc1ccccc1CSc1nc2c(c(=O)[nH]1)CCC2,-8.0,-3.9,36.9*,-3.0,2.6,-2.2
COc1cc(CNCCc2ccc(S(N)(=O)=O)cc2)ccc1OCc1ccc(Cl)cc1,5.5,-5.5,-3.3,4.3,-4.5,15.4
CCOC(=O)N1CCN(C(=O)C[C@@H]2C[C@@]3(C(=O)OC)CC(C)(C)CC=C3N(Cc3ccc4c(c3)OCO4)C2=O)CC1,-4.5,1.5,0.3,-2.2,4.3,5.5
CC(C)N(C(=O)Cn1cc(S(=O)(=O)CC(=O)Nc2ccccc2)c2ccccc21)C(C)C,4.0,3.7,4.5,-7.1,-3.3,0.9
CN1CCC(Oc2ccccc2Sc2ccc(C(F)(F)F)cc2)CC1,6.0,-19.9,-6.1,14.3,-8.6,1.1
Cc1c(NC(=O)c2cc(-n3cnnc3)ccc2Cl)cccc1-c1nc2ccccc2s1,4.5,-11.2,-6.4,3.6,0.4,13.5
C=CCNC(=O)c1c(O)c2cccc3c2n(c1=O)CCC3,21.6,42.9*,15.7*,25.2,5.7,5.7
COc1ccc(-c2nc(CS(=O)(=O)CC(=O)NCc3ccc4c(c3)OCO4)c(C)o2)cc1,-10.9,26.1*,12.2,-27.3,-1.6,0.0
COc1cccc(NC(=O)C2CCOC2=O)c1 (centres undefined),-8.1,0.1,4.0,4.2,2.2,-0.1
CN(C)CCCN(C(=O)c1cc(-c2cccs2)nc2ccccc12)c1nc2c(F)cccc2s1,27.2*,4.8,-12.9,3.8,-5.2,7.5
CCOC(=O)c1cn(CC#N)c2cc(F)c(F)cc2c1=O,-8.6,8.4,24.2*,-3.6,-3.1,1.9
O=C(O)CN(c1ccccn1)S(=O)(=O)c1ccc(Cl)cc1,-4.1,12.8,19.7*,-8.0,-1.8,0.5
COc1c(O)cc2c(c1O)C1OC(CO)C(O)C(O)C1OC2=O (centres undefined),-35.9,-15.4,6.8,-2.3,45.7*,6.5
